Source: ChEMBL document CHEMBL1155063 (Bioorg Med Chem, 2008)

Molecular target: Telomerase reverse transcriptase (Homo sapiens, UniProt O14746)
Test: Inhibition of G-quadruplex-induced human TERT in H1299 cells by TRAP assay
Assay type: cell-based
How it was run: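 Modified TRAP assay using 2 µg total lysate from H1299 lung cancer cells as the telomerase source. Compounds were tested at 1, 5, 10 and 20 µM. Products were resolved on 10% polyacrylamide gels and stained with SYBR Green. A Taq-polymerase internal control was included, along with positive and negative controls.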

Chain of Telomerase reverse transcriptase (O14746 whole entry): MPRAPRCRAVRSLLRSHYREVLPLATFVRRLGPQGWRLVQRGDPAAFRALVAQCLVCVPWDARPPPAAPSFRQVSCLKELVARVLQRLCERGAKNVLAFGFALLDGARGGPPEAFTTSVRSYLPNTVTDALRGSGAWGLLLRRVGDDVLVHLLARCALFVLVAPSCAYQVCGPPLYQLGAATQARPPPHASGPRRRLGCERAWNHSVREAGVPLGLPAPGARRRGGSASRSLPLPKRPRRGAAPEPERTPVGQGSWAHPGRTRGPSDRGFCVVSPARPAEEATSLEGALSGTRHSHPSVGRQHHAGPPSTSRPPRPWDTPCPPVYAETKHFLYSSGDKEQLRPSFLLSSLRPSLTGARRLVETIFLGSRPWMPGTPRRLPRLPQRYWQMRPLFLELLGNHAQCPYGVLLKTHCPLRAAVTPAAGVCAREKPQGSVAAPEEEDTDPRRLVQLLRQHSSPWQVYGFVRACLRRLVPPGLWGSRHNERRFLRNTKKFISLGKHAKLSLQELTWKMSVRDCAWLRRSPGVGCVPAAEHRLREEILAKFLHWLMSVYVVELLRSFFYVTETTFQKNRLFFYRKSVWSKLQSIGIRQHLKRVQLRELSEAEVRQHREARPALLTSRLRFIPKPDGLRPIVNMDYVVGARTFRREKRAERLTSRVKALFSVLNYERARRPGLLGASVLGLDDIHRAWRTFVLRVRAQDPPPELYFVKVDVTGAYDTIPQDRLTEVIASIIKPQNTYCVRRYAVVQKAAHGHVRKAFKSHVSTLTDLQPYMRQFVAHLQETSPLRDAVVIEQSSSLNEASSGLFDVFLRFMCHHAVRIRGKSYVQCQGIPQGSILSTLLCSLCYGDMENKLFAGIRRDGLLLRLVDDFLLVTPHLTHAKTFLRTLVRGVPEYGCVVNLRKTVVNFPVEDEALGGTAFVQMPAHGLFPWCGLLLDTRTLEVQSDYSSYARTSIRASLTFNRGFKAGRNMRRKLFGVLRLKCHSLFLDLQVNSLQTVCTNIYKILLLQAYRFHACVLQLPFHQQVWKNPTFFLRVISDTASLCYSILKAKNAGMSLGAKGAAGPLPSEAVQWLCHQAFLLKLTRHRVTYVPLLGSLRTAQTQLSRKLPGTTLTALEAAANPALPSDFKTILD

- IC50: 6.7 µM
Structure (SMILES): O=C(CCN1CCCC1)Nc1ccc2c(c1)C(=O)c1cc(NC(=O)CCN3CCCC3)ccc1C2=O
